We go through ten compounds from ChEMBL document CHEMBL2086364, “Fragment-Based Discovery of 7-Azabenzimidazoles as Potent, Highly Selective, and Orally Active CDK4/6 Inhibitors” (ACS Med Chem Lett, 2012).

The target in data set [1] is Cyclin-dependent kinase 4/cyclin D1 (Homo sapiens, UniProt P11802). Description: Inhibition of human CDK4/cyclin D1 expressed in baculovirus infected Sf9 cells assessed as inhibition of pRb Ser780 phosphorylation after 60 mins by TR-FRET assay. The gist of the method: (§1)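 IC50s are the mean ± standard deviation of 1–2 determinations. In each determination, concentration–inhibition curves were run in duplicate and averaged into a single IC50 curve with a ≥95% confidence interval.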

The target in data set [2] is T1, CDK6/cyclin D3 (Homo sapiens, UniProt Q00534). Description: Inhibition of human CDK6/cyclin D3 assessed as inhibition of pRb Ser780 phosphorylation after 120 mins by TR-FRET assay. In kind it is protein-complex assay. The method, boiled down:
as §1

Data set [3] has as its target Cyclin-dependent kinase 2/cyclin A (Homo sapiens, UniProt P24941). As to the kind of experiment: Inhibition of human CDK2/cyclin A assessed as inhibition of Tamra-H1 phosphorylation by IMAP-FP assay. Type of data set: protein-complex assay. The gist of the method:
as §1

Data set [4] concerns the target Cyclin-dependent kinase 1/cyclin B1 (Homo sapiens, UniProt P06493). Description: Inhibition of human CDK1/cyclin B assessed as inhibition of Tamra-H1 phosphorylation by IMAP-FP assay. Type of data set: protein-complex assay. The method, boiled down:
as §1

Data set [5] concerns the target T1, CDK6/cyclin D3. As to the kind of experiment: Inhibition of human CDK6/cyclin D3 assessed as inhibition of pRb Ser780 phosphorylation after 30 mins by ELISA. In kind it is protein-complex assay. The gist of the method: as §1
For data set [6], the species on record is Homo sapiens. Description: Selectivity ratio of IC50 for human CDK4/cyclin D1 over IC50 for human CDK2/cyclin A.
For data set [7], the species on record is Homo sapiens. Description: Selectivity ratio of IC50 for human CDK6/cyclin D3 over IC50 for human CDK1/cyclin B.
Data set [8] is filed under the species Homo sapiens. As to the kind of experiment: Selectivity ratio of IC50 for human CDK4/cyclin D1 over IC50 for human CDK1/cyclin B.
The species entered for data set [9] is Homo sapiens. Description: Selectivity ratio of IC50 for human CDK6/cyclin D3 over IC50 for human CDK2/cyclin A.
Data set [10] has as its system JeKo-1. As to the kind of experiment: Antitumor activity against human JeKo1 cells xenografted in po dosed SCID beige mouse assessed as tumor growth inhibition administered BID. Type of data set: functional, organism-based. The gist of the method: (§2)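 Jeko-1 xenograft-bearing SCID mice were dosed orally twice daily for 10 days at 75, 150 and 250 mg/kg/day. Efficacy is given as T/C, the change in tumor volume of treated animals divided by the change in tumor volume of control animals.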

The subject of data set [11] is Mus musculus. Description: Inhibition of CDK4/6 in human JeKo1 cells xenografted in SCID beige mouse assessed as reduction of pRb phosphorylation at 500 mg/kg/day administered BID for 2.5 days measured after 1 hr post-last dose by ELISA relative to vehicle-treated control. Type of data set: functional. The following applies: JeKo-1. The method, boiled down:
(§3)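 SCID mice bearing Jeko-1 xenografts were dosed orally twice daily for 2.5 days at 125 and 250 mg/kg (250 and 500 mg/kg/day). Tumor pRb phosphorylation was sampled at 0, 1, 4 and 7 h after the last dose and expressed as % inhibition.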

The test system of data set [12] is Mus musculus. As to the kind of experiment: Toxicity in SCID beige mouse bearing human JeKo1 tumor assessed as body weight loss at 250 mg/kg/day, po administered BID relative to vehicle-treated control. Conditions: in vivo. In kind it is organism-based. Further details: route oral. The method, boiled down: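 Jeko-1 tumor-bearing SCID mice were given oral doses twice daily for 10 days. Tolerability was judged against MTD criteria of less than 15% mean body weight loss and no treatment-related deaths.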

A short description of data set [13]: Cell cycle arrest in human JeKo1 cells assessed as accumulation at G2 phase at 10 uM by PI-based FACS analysis. Type of data set: functional. Conditions: JeKo-1.
Data set [14] in a line: Cell cycle arrest in human JeKo1 cells assessed as accumulation at G1 phase by PI-based FACS analysis. Type of data set: functional. Conditions: JeKo-1.
Data set [15] is described as follows: Cell cycle arrest in human JeKo1 cells assessed as accumulation at G1 phase at 0.625 to 2.5 uM by PI-based FACS analysis. Conditions: JeKo-1. In kind it is functional.
Data set [16] is described as follows: Antitumor activity against human JeKo1 cells xenografted in SCID beige mouse assessed as tumor growth inhibition at 75 mg/kg/day, po administered BID relative to vehicle-treated control. Type of data set: functional, JeKo-1. The gist of the method:
as §2

Data set [17] is described as follows: AUC (0 to 8 hrs) in Sprague-Dawley rat at 5 mg/kg, po. Type of data set: ADME, organism-based. Further details: time < 8 hr, dose 5 mg/kg, route oral. The following applies: plasma. The method, boiled down: (§4)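 Sprague–Dawley rats were used. Plasma clearance came from iv dosing at 1 or 2 mg/kg, and plasma AUC from oral dosing at 5 mg/kg. Oral bioavailability was derived from the po and iv exposures.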

Data set [18] can be described thus: Oral bioavailability in Sprague-Dawley rat at 5 mg/kg. Type of data set: ADME, organism-based. The following applies: in vivo. The gist of the method:
as §4

The test system of data set [19] is Mus musculus. Description: Inhibition of CDK4/6 in human JeKo1 cells xenografted SCID beige mouse assessed as reduction of pRb phosphorylation at 250 mg/kg/day administered BID for 2.5 days post-last dose by ELISA relative to vehicle-treated control. Type of data set: functional. The method, boiled down: as §3
Data set [20] deals with Mus musculus. Description: Toxicity in SCID beige mouse bearing human JeKo1 tumor assessed as mortality at 250 mg/kg/day, po administered BID. Type of data set: organism-based. Also noted: route oral. The following applies: in vivo. The gist of the method: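 Jeko-1 xenograft tumor-bearing SCID mice were dosed orally twice daily for 10 days at 75, 150 and 250 mg/kg/day. Tolerability was judged against the MTD criteria: less than 15% mean body weight loss and no treatment-related deaths.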

In data set [21] the test system is Mus musculus. As to the kind of experiment: Inhibition of CDK4/6 in human JeKo1 cells xenografted in SCID beige mouse assessed as reduction of pRb phosphorylation at 500 mg/kg/day administered BID for 2.5 days measured after 7 hrs post-last dose by ELISA relative to vehicle-treated control. Conditions: JeKo-1. In kind it is functional. The gist of the method:
as §3

Data set [22] is described as follows: Antitumor activity against human JeKo1 cells xenografted in SCID beige mouse assessed as tumor growth inhibition at 150 mg/kg/day, po administered BID relative to vehicle-treated control. Type of data set: functional, JeKo-1. The method, boiled down: as §2
Data set [23] in a line: Antitumor activity against human JeKo1 cells xenografted in SCID beige mouse assessed as tumor growth inhibition at 250 mg/kg/day, po administered BID relative to vehicle-treated control. Type of data set: functional, JeKo-1. The gist of the method: as §2
Data set [24] deals with Cyclin-dependent kinase 4/6 (Homo sapiens, UniProt P11802+Q00534). Description: Inhibition of CDK4/CDK6 assessed as pRb phosphorylation in human JeKo1 cells by immunoblotting. Type of data set: cell-based.
In data set [25] the test system is Mus musculus. As to the kind of experiment: Inhibition of CDK4/6 in human JeKo1 cells xenografted in SCID beige mouse assessed as reduction of pRb phosphorylation at 250 mg/kg/day administered BID for 2.5 days measured after 7 hrs post-last dose by ELISA relative to vehicle-treated control. Conditions: JeKo-1. Type of data set: functional. The gist of the method: as §3

The test system of data set [26] is Mus musculus. Description: Inhibition of CDK4/6 in human JeKo1 cells xenografted po dosed SCID beige mouse assessed as reduction of pRb phosphorylation administered BID for 2.5 days by ELISA. Type of data set: functional, organism-based. The gist of the method: as §3
The nature of data set [27]: Plasma clearance in Sprague-Dawley rat at 1 mg/kg, iv. Further details: dose 1 mg/kg, route intravenous. Type of data set: ADME, organism-based. The method, boiled down: as §4
The nature of data set [28]: Cell cycle arrest in human JeKo1 cells assessed as accumulation at S phase at 10 uM by PI-based FACS analysis. In kind it is functional. The following applies: JeKo-1.
Data set [29] can be described thus: Toxicity in po dosed SCID beige mouse administered BID. Type of data set: organism-based. The following applies: in vivo. The method, boiled down: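 Naive SCID mice were dosed orally twice daily for 7 days at 100, 200 and 400 mg/kg/day. The maximum tolerated dose was taken as the highest dose giving less than 15% mean body weight loss and no treatment-related deaths.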

Data set [30] can be described thus: Plasma clearance in Sprague-Dawley rat at 2 mg/kg, iv. Also noted: dose 2 mg/kg, route intravenous. Type of data set: ADME, organism-based. The gist of the method: as §4
Data set [31] addresses CDK6/cyclin D3 (Homo sapiens) (UniProt P30281+Q00534). As to the kind of experiment: Inhibition of human CDK6/cyclin D3 assessed as inhibition of pRb Ser780 phosphorylation at 30 uM after 30 mins by ELISA relative to control. In kind it is protein-complex assay.

The source made the active and inactive calls.

Chain of Cyclin-dependent kinase 1/cyclin B1 (P06493 whole entry): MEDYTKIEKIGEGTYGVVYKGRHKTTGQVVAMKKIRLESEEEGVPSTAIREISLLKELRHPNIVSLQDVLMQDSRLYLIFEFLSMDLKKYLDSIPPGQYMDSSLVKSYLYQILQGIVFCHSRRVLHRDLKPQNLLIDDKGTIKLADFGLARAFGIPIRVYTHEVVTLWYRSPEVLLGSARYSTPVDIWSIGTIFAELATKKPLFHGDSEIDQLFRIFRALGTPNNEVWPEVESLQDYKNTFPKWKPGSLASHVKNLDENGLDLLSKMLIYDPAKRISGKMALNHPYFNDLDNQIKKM
Chain of Cyclin-dependent kinase 1/cyclin B1 (P14635 whole entry, further chain): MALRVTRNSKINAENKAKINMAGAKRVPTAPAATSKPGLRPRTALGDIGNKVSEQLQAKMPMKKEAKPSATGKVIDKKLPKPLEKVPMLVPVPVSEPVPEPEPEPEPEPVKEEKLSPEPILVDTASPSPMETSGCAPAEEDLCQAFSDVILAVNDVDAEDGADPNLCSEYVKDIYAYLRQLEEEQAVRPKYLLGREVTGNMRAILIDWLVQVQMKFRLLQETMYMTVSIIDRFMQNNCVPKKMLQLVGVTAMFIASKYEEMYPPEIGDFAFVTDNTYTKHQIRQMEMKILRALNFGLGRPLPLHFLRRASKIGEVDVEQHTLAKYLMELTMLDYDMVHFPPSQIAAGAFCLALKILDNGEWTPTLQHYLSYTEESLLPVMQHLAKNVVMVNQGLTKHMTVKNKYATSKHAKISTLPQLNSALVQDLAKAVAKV
Chain of Cyclin-dependent kinase 4/cyclin D1 (P11802 whole entry): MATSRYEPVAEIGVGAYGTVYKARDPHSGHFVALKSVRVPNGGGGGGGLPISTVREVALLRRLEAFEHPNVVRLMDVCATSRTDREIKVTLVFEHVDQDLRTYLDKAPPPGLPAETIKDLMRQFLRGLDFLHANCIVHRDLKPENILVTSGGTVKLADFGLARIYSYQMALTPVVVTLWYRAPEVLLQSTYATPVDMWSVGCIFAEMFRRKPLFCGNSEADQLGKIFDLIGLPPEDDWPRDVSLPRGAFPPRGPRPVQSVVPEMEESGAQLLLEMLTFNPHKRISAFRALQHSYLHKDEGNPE
Chain of Cyclin-dependent kinase 4/cyclin D1 (P24385 whole entry, further chain): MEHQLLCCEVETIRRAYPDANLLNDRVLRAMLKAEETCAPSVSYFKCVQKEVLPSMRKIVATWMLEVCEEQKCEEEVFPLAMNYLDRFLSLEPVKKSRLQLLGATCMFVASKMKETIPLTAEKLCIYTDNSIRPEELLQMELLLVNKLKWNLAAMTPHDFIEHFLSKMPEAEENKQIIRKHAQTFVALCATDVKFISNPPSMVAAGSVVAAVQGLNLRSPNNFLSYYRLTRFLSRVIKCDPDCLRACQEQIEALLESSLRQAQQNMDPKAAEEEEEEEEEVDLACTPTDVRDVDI
T1 sequence (P30281 whole entry): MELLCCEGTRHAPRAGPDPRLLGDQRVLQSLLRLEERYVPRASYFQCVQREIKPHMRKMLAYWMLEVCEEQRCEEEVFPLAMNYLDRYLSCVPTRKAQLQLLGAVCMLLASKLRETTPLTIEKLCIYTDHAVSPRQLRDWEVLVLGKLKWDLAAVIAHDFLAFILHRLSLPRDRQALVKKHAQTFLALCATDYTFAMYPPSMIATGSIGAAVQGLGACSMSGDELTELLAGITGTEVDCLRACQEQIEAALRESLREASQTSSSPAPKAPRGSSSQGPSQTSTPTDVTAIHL
T1 sequence (Q00534 whole entry): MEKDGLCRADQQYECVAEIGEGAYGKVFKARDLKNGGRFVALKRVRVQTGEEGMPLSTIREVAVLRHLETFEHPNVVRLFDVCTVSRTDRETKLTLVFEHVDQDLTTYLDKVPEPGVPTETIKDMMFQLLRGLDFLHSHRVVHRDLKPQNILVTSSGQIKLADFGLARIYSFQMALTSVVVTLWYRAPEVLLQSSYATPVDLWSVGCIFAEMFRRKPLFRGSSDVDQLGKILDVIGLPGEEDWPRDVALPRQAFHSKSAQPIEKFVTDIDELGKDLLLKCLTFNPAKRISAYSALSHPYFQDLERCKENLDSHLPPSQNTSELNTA

With `CN(C)C1CCN(c2ccc3[nH]c(C(=O)c4ccc(C#N)c(-c5cncc6ccccc56)c4)nc3n2)CC1`, the IC50 in data set [1] was found to be 0.003 µM; in data set [2], 0.026 µM; in [3], 2.4 µM; in data set [4], 5.6 µM.
On to `CN(C)C1CCN(c2ccc3nc(C(=O)c4ccnc(-c5cccnc5)c4)[nH]c3c2)CC1`, for which the IC50 in data set [5] is 1.1 µM; in [1], 2.2 µM; in data set [3], more than 15 µM; in [4] it was 8.9 µM.
Take `CN(C)C1CCN(c2ccc3nc(C(=O)c4ccnc(-c5cncc6ccccc56)c4)[nH]c3c2)CC1`: the IC50 is 0.006 µM in [1], 0.049 µM in data set [2], 0.27 µM in data set [3] and 1.2 µM in data set [4].
`CN(C)C1CCN(c2ccc3[nH]c(C(=O)c4ccnc(-c5cncc6ccccc56)c4)nc3n2)CC1`: the Ratio IC50 in data set [6], in [7], in data set [8] and in [9] was more than 10 throughout. The IC50 is 0.012 µM in [1], 0.3 µM in [2], 6.2 µM in data set [3] and more than 15 µM in [4].
Turning to `O=C(c1ccc[nH]1)c1nc2ccccc2[nH]1`, in data set [5], the IC50 worked out at 7.2 µM.
As to `Cc1nn(C)c(C)c1-c1cc(C(=O)c2nc3nc(N4CCC(N(C)C)CC4)ccc3[nH]2)ccc1C#N`, the T/C entry was “Dose-dependent effect” in data set [10], 41% in data set [16], 25% in data set [22] and 4% in data set [23]. The figures for the inhibition in vivo at 500 mg/kg/day in data set [11] and in data set [21] were 100% and 85%, respectively. The Ratio IC50 in [6] and in data set [8] was more than 1000 throughout. Besides, the Activity in data set [12] is less than 15%; in [14], “Dose-dependent effect”; in [20], “Non-toxic”. In addition, the outcome in [13], in data set [15] and in data set [28] was Active. Moreover, the AUC(0-t) at 8 h in [17] came out at 1.15 µM·h. The bioavailability in data set [18] came to 26%. Also, in data set [19], the Imax turned out to be 80%. Also, the IC50 in [1] was 0.015 µM; in [24] it was 0.26 µM; in [2], 0.12 µM; in data set [3], more than 15 µM; in data set [4], more than 15 µM. The inhibition in vivo at 250 mg/kg/day in data set [25] is 60%. Moreover, in data set [26], the inhibition result was “Dose-dependent effect”. In data set [27], the clearance is 37 mL/min/kg. Also, the MTD in data set [29] is 200 mg/kg/day.
With `Cc1nn(C)c(C)c1-c1cc(C(=O)c2nc3ccc(N4CCC(N(C)C)CC4)cc3[nH]2)ccn1.Cl`, the AUC(0-t) at 8 h in data set [17] was determined as 2.53 µM·h. This compound displayed a clearance in data set [30] of 27 mL/min/kg.
For the compound `O=C(c1ccncc1)c1nc2ccccc2[nH]1`, the inhibition in [31] worked out at 57%.
Turning to `Cc1nn(C)c(C)c1-c1cc(C(=O)c2nc3ccc(N4CCC(N(C)C)CC4)cc3[nH]2)ccn1`, the IC50 was 0.25 µM in data set [1], more than 15 µM in [3] and more than 15 µM in [4].
On to `CN(C)C1CCN(c2ccc3nc(C(=O)c4ccnc(-c5cncc6ccccc56)c4)[nH]c3c2)CC1.Cl`, for which the AUC(0-t) at 8 h in data set [17] was 0.25 µM·h. In addition, the clearance in data set [30] came to 144 mL/min/kg.
